Like-named read-outs stand apart in the source and are kept apart here.
Legend:
Format in all cases: cell-based
HeLa = test: MTT cytotoxicity assay, HeLa; conditions: read-out: IC50 HeLa
Procedure, shortened: (§1)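 MTT viability assay run in parallel on MCF-7, HeLa and non-cancerous HUVEC cells. Test concentrations: benzimidazole derivatives at 50–250 μM and benzothiazole derivatives at 5–100 μM. IC50 derived from the MTT read-out.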

HUVEC = test: MTT cytotoxicity assay, HUVEC; conditions: read-out: IC50 HUVEC
Procedure, shortened: as §1

MCF-7 = test: MTT cytotoxicity assay, MCF-7
Procedure, shortened: as §1

[1] = read-out: IC50 MCF-7, MTT, MCF-7 cells

SMILES | IC50 (HeLa; Homo sapiens, HeLa) | IC50 (HUVEC; Homo sapiens, HUVEC) | IC50 (MCF-7; Homo sapiens, MCF7, read-out: IC50 MCF-7) | IC50 (HeLa; MTT, HeLa cells) | IC50 (HUVEC; MTT, non-cancerous HUVEC line) | IC50 (MCF-7; [1])
COc1cccc2c1C(=O)c1c(O)c3c(c(O)c1C2=O)C[C@@](O)(C(=O)CO)C[C@@H]3O[C@H]1C[C@H](N)[C@H](O)[C@H](C)O1 [Doxorubicin] | 1.45 ± 0.15 µM | 93 ± 0.54 µM | 17.44 ± 0.04 µM |  |  | 
Nc1c(C(=O)Nc2ccc(F)cc2)sc2nc(-c3cccs3)cc(C(F)(F)F)c12 [FDI-6] |  |  |  | 18.9 ± 0.89 µM | 240.3 ± 1.14 µM | 25.8 ± 2.41 µM
N#Cc1ccc(COC[C@H]2O[C@@H](n3c(NCc4ccc(Cl)c(Cl)c4)nc4c(N)ncnc43)[C@H](O)[C@@H]2O)cc1 [VER-155008] |  |  |  | 55.26 ± 0.25 µM | 150 ± 2.23 µM | 23.9 ± 1.09 µM
